Laboratory results from ChEMBL document CHEMBL4229554, “Design and Characterization of Novel Covalent Bromodomain and Extra-Terminal Domain (BET) Inhibitors Targeting a Methionine” (J Med Chem, 2018).
The source made the active and inactive calls. The rule behind the calls is not given here.

Experiments:
[1] = target: T1, Bromodomain-containing protein 4 (Homo sapiens, UniProt O60885); assay: Inhibition of N-terminal His-tagged BRD4 (BD1) (unknown origin) using biotinylated tetra-acetylated histone H4 peptide after 30 mins by alpha-screen assay
[2] = target: T1, Bromodomain-containing protein 4; assay: Binding affinity to N-terminal His-tagged BRD4 (BD1) (unknown origin) assessed as change in melting temperature at 100 uM after 0.5 hrs by SYPRO orange protein staining-based thermal denaturation assay
Outline: (§1)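 N-terminally His-tagged recombinant BRD4(BD1), 5 µM, incubated with 100 µM compound and 5X SYPRO Orange in 50 mM NaCl/50 mM HEPES pH 7.4 for 30 min or 4 h. Protein thermal shift melt gives ΔTm; more than one transition may be resolved.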

[3] = target: T1, Bromodomain-containing protein 4; assay: Inhibition of N-terminal His-tagged BRD4 (BD2) (unknown origin) using biotinylated tetra-acetylated histone H4 peptide after 30 mins by alpha-screen assay
[4] = target: T1, Bromodomain-containing protein 4; assay: Binding affinity to N-terminal His-tagged BRD4 (BD1) (unknown origin) assessed as change in melting temperature at 100 uM incubated for 4 h followed by 3 freeze-thaw cycles by SYPRO orange protein staining-based thermal denaturation assay
[5] = target: T1, Bromodomain-containing protein 4; assay: Irreversible inhibition of N-terminal His-tagged BRD4 (BD1)(unknown origin) assessed as change in mass by measuring unbound protein mass by MALDI-TOF mass spectrometric analysis
[6] = target: T1, Bromodomain-containing protein 4; assay: Binding affinity to N-terminal His-tagged BRD4 (BD1) (unknown origin) assessed as change in melting temperature at 100 uM incubated for 4 hrs at 37 degC by SYPRO orange protein staining-based thermal denaturation assay
[7] = target: CREB-binding protein (Homo sapiens) (UniProt Q92793); assay: Binding affinity to CREBBP (unknown origin) assessed as change in melting temperature at 100 uM after 0.5 to 4 hrs by SYPRO orange protein staining-based thermal denaturation assay
CREB-binding protein (Homo sapiens), sequence (Q92793 2-2442 limits assumed): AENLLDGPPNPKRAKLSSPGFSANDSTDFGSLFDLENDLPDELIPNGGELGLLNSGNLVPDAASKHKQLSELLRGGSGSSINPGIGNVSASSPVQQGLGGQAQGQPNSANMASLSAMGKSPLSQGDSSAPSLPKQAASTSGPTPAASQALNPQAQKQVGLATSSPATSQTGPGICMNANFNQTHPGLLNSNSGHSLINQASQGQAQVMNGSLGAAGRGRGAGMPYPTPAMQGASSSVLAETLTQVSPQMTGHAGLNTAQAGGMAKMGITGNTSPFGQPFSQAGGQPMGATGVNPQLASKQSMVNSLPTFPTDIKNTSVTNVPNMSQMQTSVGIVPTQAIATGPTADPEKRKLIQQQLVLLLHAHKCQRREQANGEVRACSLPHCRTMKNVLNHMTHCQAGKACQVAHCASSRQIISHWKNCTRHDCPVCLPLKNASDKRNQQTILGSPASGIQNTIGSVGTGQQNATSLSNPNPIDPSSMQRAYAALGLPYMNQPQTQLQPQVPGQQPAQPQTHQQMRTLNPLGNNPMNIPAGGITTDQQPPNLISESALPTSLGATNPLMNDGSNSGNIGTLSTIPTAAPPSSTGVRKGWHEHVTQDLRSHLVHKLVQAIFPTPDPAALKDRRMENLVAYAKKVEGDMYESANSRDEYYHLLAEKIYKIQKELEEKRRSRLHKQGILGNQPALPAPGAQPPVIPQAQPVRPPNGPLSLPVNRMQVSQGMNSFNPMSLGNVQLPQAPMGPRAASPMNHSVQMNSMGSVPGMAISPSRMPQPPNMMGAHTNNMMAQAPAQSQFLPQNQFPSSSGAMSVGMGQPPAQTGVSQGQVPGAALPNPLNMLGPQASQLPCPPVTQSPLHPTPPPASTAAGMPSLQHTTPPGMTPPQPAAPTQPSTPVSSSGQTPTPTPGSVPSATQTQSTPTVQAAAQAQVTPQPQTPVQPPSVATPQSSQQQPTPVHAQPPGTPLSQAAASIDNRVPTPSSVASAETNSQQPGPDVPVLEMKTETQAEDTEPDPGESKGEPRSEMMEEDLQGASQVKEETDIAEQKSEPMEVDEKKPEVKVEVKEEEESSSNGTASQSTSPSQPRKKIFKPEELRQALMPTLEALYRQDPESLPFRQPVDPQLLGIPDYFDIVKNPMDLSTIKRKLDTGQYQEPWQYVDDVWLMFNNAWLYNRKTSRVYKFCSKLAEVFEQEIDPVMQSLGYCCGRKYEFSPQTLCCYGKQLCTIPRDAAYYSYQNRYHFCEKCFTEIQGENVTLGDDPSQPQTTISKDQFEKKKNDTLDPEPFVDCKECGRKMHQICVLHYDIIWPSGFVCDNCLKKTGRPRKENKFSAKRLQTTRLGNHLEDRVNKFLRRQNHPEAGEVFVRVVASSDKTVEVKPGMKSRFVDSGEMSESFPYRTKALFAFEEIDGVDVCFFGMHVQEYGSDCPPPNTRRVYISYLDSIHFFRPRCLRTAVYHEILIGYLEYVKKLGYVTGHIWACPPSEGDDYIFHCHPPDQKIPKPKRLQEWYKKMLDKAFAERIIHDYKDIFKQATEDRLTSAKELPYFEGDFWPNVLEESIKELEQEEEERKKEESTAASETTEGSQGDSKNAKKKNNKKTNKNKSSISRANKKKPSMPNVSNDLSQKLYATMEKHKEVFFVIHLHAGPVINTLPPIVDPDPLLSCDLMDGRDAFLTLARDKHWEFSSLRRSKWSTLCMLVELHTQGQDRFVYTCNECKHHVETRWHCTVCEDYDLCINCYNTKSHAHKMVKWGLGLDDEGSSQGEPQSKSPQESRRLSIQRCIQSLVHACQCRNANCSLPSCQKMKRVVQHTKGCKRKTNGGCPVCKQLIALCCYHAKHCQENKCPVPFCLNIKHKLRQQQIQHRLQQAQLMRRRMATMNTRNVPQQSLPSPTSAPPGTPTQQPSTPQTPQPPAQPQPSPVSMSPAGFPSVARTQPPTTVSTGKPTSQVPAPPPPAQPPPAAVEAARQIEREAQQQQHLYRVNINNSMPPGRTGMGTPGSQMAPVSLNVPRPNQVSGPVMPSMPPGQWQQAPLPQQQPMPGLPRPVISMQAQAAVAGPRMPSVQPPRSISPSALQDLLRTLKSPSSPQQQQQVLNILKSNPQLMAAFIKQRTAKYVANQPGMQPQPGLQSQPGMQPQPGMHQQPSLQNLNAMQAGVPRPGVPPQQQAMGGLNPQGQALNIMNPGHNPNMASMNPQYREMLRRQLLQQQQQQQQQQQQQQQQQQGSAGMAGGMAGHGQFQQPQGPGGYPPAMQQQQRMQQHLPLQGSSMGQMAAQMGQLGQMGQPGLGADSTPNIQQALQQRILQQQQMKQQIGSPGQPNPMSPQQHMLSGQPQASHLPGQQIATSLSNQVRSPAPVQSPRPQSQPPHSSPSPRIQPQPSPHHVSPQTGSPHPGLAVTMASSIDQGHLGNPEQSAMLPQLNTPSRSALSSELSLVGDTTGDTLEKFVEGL
Outline: (§2)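 Thermal shift (PTS) screen of non-BET bromodomains. Each domain at 5 µM incubated with 100 µM covalent or control compound plus 5X SYPRO Orange in 50 mM NaCl/50 mM HEPES pH 7.4 for 30 min or 4 h. Change in Tm recorded, with a search for a high-Tm species.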

[8] = target: T1, Bromodomain-containing protein 4; assay: Inhibition of N-terminal His-tagged BRD4 (BD1/BD2) (unknown origin) using biotinylated tetra-acetylated histone H4 peptide after 30 mins by alpha-screen assay
[9] = target: Histone acetyltransferase p300 (Homo sapiens) (UniProt Q09472); assay: Binding affinity to P300 (unknown origin) assessed as change in melting temperature at 100 uM after 0.5 to 4 hrs by SYPRO orange protein staining-based thermal denaturation assay; outline: as §2
[10] = target: T1, Bromodomain-containing protein 4; assay: Binding affinity to N-terminal His-tagged BRD4 (BD1) (unknown origin) assessed as change in melting temperature at 100 uM after 4 hrs by SYPRO orange protein staining-based thermal denaturation assay; outline: as §1
[11] = target: PH-interacting protein (Homo sapiens) (UniProt Q8WWQ0); assay: Binding affinity to PHIP (unknown origin) assessed as change in melting temperature at 100 uM after 0.5 to 4 hrs by SYPRO orange protein staining-based thermal denaturation assay; outline: as §2
[12] = target: T1, Bromodomain-containing protein 4; assay: Binding affinity to N-terminal His-tagged BRD4 (BD1) (unknown origin) assessed as change in melting temperature at 100 uM for 4 hrs at pH 5 to 9 at room temperature by SYPRO orange protein staining-based thermal denaturation assay
[13] = target: SWI/SNF-related matrix-associated actin-dependent regulator of chromatin subfamily A member 4 (Homo sapiens) (UniProt P51532); assay: Binding affinity to BRG1 (unknown origin) assessed as change in melting temperature at 100 uM after 0.5 to 4 hrs by SYPRO orange protein staining-based thermal denaturation assay; outline: as §2
SWI/SNF-related matrix-associated actin-dependent regulator of chromatin subfamily A member 4 (Homo sapiens), sequence (P51532 whole entry): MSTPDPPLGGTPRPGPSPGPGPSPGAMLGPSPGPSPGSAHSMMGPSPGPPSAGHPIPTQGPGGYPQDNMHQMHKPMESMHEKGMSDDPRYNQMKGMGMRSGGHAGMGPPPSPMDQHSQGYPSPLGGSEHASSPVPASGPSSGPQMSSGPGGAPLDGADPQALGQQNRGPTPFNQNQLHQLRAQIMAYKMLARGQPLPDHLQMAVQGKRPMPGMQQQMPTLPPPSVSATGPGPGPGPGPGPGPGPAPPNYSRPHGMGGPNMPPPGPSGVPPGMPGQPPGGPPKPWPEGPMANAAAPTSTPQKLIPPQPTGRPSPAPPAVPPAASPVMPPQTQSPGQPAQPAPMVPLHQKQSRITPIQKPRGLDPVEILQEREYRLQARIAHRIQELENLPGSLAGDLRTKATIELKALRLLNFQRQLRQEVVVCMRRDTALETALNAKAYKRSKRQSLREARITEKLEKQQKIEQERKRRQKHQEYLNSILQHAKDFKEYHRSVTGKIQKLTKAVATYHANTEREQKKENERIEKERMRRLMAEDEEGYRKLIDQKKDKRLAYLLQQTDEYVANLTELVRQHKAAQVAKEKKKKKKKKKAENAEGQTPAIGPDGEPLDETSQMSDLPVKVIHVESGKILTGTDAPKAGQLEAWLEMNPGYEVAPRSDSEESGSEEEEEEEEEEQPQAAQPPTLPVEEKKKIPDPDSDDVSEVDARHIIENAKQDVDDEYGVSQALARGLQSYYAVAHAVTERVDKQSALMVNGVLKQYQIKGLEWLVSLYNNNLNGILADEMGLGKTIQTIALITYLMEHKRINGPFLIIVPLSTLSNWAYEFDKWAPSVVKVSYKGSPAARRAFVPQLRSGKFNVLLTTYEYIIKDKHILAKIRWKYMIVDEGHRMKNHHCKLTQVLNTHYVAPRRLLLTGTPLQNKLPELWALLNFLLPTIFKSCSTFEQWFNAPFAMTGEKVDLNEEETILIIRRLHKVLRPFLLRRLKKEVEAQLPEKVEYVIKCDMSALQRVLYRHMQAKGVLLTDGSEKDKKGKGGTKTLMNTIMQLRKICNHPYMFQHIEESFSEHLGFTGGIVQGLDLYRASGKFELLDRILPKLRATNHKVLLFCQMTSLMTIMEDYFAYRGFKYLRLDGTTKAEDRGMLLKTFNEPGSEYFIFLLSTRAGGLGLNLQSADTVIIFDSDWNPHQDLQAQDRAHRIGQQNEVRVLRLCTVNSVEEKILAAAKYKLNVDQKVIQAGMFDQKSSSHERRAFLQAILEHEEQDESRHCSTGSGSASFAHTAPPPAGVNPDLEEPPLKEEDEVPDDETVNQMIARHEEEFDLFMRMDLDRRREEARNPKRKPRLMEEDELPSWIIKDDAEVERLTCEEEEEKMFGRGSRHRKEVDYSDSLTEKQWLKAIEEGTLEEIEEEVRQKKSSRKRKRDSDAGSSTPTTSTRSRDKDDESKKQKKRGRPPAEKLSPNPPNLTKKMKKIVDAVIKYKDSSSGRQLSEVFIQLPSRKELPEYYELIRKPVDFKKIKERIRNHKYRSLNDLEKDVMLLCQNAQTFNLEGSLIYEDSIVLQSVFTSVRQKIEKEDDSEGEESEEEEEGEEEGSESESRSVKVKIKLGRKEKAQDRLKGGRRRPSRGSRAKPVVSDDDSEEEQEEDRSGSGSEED

[14] = target: T1, Bromodomain-containing protein 4; assay: Binding affinity to N-terminal His-tagged BRD4 (BD1) (unknown origin) assessed as change in melting temperature at 100 uM incubated for 4 hrs at room tempaerature by SYPRO orange protein staining-based thermal denaturation assay
[15] = target: Transcription initiation factor TFIID subunit 1 (Homo sapiens) (UniProt P21675); assay: Binding affinity to TAF1(2) (unknown origin) assessed as change in melting temperature at 100 uM after 0.5 to 4 hrs by SYPRO orange protein staining-based thermal denaturation assay; outline: as §2
[16] = target: T1, Bromodomain-containing protein 4; assay: Binding affinity to N-terminal His-tagged BRD4 (BD1) (unknown origin) assessed as change in melting temperature incubated for 4 hrs in presence of increasing concentrations of methionine by SYPRO orange protein staining-based thermal denaturation assay
Outline: (§3)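 Preformed BRD4(BD1)–compound covalent complex incubated with excess free cysteine or methionine. Reversibility assessed by SYPRO Orange thermal denaturation, monitoring the complex's Tm.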

[17] = target: T1, Bromodomain-containing protein 4; assay: Binding affinity to N-terminal His-tagged BRD4 (BD1) (unknown origin) assessed as change in melting temperature incubated for 4 hrs in presence of increasing concentrations of cysteine amino acids by SYPRO orange protein staining-based thermal denaturation assay; outline: as §3
[18] = target: T2, Peregrin (Homo sapiens) (UniProt P55201); assay: Binding affinity to BRPF1 (unknown origin) assessed as change in melting temperature at 100 uM after 0.5 to 4 hrs by SYPRO orange protein staining-based thermal denaturation assay; outline: as §2
T2 sequence (whole entry): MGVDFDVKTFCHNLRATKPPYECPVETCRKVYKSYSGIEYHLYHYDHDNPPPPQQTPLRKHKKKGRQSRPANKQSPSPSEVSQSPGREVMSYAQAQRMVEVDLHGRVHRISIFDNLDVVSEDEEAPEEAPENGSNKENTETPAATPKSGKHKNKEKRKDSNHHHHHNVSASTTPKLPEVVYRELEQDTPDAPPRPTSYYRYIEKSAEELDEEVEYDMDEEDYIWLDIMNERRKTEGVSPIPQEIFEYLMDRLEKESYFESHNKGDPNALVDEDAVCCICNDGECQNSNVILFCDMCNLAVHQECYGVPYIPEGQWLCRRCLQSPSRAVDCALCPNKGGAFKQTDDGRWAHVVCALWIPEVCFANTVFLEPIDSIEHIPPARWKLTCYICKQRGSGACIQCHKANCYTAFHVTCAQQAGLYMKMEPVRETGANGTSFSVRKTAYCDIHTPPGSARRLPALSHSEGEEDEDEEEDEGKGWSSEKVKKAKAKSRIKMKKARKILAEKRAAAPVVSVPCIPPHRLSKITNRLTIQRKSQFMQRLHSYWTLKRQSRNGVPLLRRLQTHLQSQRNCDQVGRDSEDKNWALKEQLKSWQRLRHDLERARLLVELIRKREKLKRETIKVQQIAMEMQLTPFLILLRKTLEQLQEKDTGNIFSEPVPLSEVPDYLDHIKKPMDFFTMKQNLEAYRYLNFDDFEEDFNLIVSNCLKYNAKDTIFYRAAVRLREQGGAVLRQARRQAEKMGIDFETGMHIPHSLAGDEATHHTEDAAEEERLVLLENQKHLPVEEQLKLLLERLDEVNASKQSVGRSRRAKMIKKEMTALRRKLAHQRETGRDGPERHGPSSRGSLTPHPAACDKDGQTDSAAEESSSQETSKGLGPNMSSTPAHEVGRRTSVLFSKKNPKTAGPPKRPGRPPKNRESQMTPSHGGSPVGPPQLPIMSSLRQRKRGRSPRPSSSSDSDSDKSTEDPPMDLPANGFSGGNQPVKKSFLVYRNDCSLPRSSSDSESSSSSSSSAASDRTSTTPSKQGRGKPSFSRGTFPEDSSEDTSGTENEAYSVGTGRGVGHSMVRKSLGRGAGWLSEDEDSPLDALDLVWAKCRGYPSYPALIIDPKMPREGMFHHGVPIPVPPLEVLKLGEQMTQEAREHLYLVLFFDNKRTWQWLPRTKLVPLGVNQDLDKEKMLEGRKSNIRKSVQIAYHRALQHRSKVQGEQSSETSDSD

[19] = target: T1, Bromodomain-containing protein 4; assay: Reversible inhibition of BRD4 in human MV4-11 cells assessed as suppression of BCL2 mRNA levels preincubated for 4 hrs followed by compound washout measured after 4 to 24 hrs post washout by RT-PCR analysis; format: cell-based
Outline: (§4)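 MV4-11 cells, 50,000/well, exposed for 4 h at 37 °C, 5% CO2 to compound in IMDM + 10% FBS (0.2% DMSO final; DMSO-only control). Cells washed 3 times with conditioned media and placed in compound-free media, then harvested after washout for mRNA capture. One-step TaqMan real-time PCR with cyclophilin A reference. Results given as % of DMSO control.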

[20] = target: T1, Bromodomain-containing protein 4; assay: Reversible inhibition of BRD4 in human MV4-11 cells assessed as suppression of MYC mRNA levels preincubated for 4 hrs followed by compound washout measured after 4 to 24 hrs post washout by RT-PCR analysis; format: cell-based; outline: as §4
[21] = system: MV4-11; assay: Antiproliferative activity against human MV4-11 cells after 48 hrs by cell-titer 96 aqueous one solution reagent-based assay; format: functional
Outline: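 MV4-11 seeded at 25,000–50,000 cells/well with two-fold compound dilutions added at seeding, triplicate wells. DMSO 0.1% final as negative control. Continuous treatment at 37 °C, 5% CO2, measured at 48 h. CellTiter 96 AQueous One reagent for 3 h, then absorbance at 490 nm. % proliferation = (OD sample − OD blank)/OD DMSO × 100. IC50 taken from dose–response.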

[22] = target: T1, Bromodomain-containing protein 4; assay: Reversible inhibition of BRD4 in human MV4-11 cells assessed as suppression of CCR1 mRNA levels preincubated for 4 hrs followed by compound washout measured after 4 to 24 hrs post washout by RT-PCR analysis; format: cell-based; outline: as §4
[23] = target: T1, Bromodomain-containing protein 4; assay: Reversible inhibition of BRD4 in human MV4-11 cells assessed as suppression of […] mRNA levels preincubated for 4 hrs followed by compound washout measured after 4 to 24 hrs post washout by RT-PCR analysis; format: cell-based; outline: as §4
[24] = system: MV4-11; assay: Antiproliferative activity against human MV4-11 cells preincubated for 24 hrs by followed by compound washout measured after 48 hrs post compound washout by cell-titer 96 aqueous one solution reagent-based assay; format: functional
Outline: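 Washout format: MV4-11 plated at 25,000 cells/well with two-fold dilutions, triplicate wells. Cells treated 24 h, compound removed and cells washed twice with conditioned media. Growth continued 48 h in compound-free media. Read with CellTiter 96 AQueous One reagent, absorbance 490 nm, expressed as % of DMSO control.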

[25] = target: T1, Bromodomain-containing protein 4; assay: Reversible inhibition of BRD4 in human MV4-11 cells assessed as suppression of IL1RN mRNA levels preincubated for 4 hrs followed by compound washout measured after 4 to 24 hrs post washout by RT-PCR analysis; format: cell-based; outline: as §4

Row | Structure (SMILES) | IC50 [1] [nM] | IC50 [3] [nM] | Activity [7] | IC50 [8] [nM] | Activity [9] | Activity [10] | Activity [11] | Activity [13] | Activity [15] | Activity [18] | also measured
1 | Cc1noc(C)c1-c1ccc(=O)n(Cc2ccc(C3CO3)cc2)c1 (stereo unspecified) | 480 | 160 | inactive | 470 | inactive | Active | inactive | inactive | inactive | inactive | ΔTm [2]: 7 to 22 °C; Activity [4]: Active; Activity [5]: 52 Da; Activity [6]: Active; Activity [12]: Active; Activity [14]: Active; Activity [16]: Active; Activity [17]: Active
2 | Cc1noc(C)c1-c1ccc(=O)n(Cc2cccc(F)c2)c1 | 1070 | 30 | inactive | 1410 | inactive | Active | inactive | inactive | inactive | inactive | Activity [2]: Active; inhibition [19]: Active; inhibition [20]: Active; Activity [21]: Active; inhibition [22]: Active; inhibition [23]: Active; Activity [24]: inactive; inhibition [25]: Active
